In paper PMC8777244 (Biochemistry and Biophysics Reports, 2022):
Where “and” joins values, the source holds several entries; their conditions need not be identical. Identical values can stand only once. Entries after “also recorded” stand apart in the source; their conditions may differ.

Tests used:
[1] = Size-exclusion chromatography, oligomeric states; format: physicochemical
Procedure, shortened: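 HPLC gel filtration of amylose-purified MBP-fused NOX5 dehydrogenase domain, run against CaM and BSA references. Column equilibrated in Tris pH 7.5 (50 mM per figure legends, 20 mM per methods) with 0.2 M NaCl (0.2–0.5 M range), plus 2 mM Ca²⁺ or 1 mM EDTA. Runs at 1.0 mL/min with 280 nm detection. 2 M urea added to partially dissociate oligomers. Species assigned by elution time.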

CaM [2] = assay: CaM/CMBD binding by Trp fluorescence
CaM [3] = assay: CaM/CMBD binding by Trp fluorescence anisotropy; settings: Ca^2+
Procedure, shortened: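 Trp anisotropy of 1 μM CMBD peptide (residues 671–689) was recorded during CaM titration. Excitation was 280 or 295 nm, and excitation and emission slits were both 10 nm, with polarizers. Buffer was 50 mM Tris, pH 7.5, 2 mM Ca²⁺, at room temperature. Anisotropy values were fitted following earlier work. Values are mean ± SD of at least three runs.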

CaM [4] = assay: CaM/CMBD binding by isothermal titration calorimetry
Procedure, shortened: (§1)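 ITC was run on a VP-ITC at 25 °C in 50 mM Tris, 2 mM Ca²⁺, pH 7.5, with 0.15–0.25 M NaCl added for salt studies. Injections were 5 or 10 μL over 10 or 20 s, spaced 120 s. Heat of dilution (titrant into buffer) was subtracted. Data were fitted with a one-set-of-sites model. Back-titration used 250 μM CaM into 40 μM CMBD. Values are mean ± SD.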

NCaM = assay: CMBD/NCaM binding by isothermal titration calorimetry; settings: CMBD titrated into NCaM; 50 mM Tris, pH 7.5, 2 mM Ca^2+, 25 °C; mean ± SD
Procedure, shortened: as §1

CCaM = assay: CMBD/CCaM binding by isothermal titration calorimetry; settings: CMBD titrated into CCaM; 50 mM Tris, pH 7.5, 2 mM Ca^2+, 25 °C; mean ± SD
Procedure, shortened: as §1

CaM [5] = assay: CaM interaction by size-exclusion chromatography; format: binding; settings: D-CMBD with CaM; for Complex with CaM in SEC, Ca^2+: 0.2 M NaCl, 2 mM Ca^2+
Procedure, shortened: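 HPLC size-exclusion used a Shodex KW802.5 column at 1.0 mL/min with 280 nm detection. Buffer was Tris, pH 7.5, with 0.2 M NaCl (range 0.2–0.5 M) plus 2 mM Ca²⁺ or 1 mM EDTA. Samples were filtered through 0.45 μm. MBP-DH constructs, alone or mixed with CaM or Dansyl-CaM, were compared with BSA. Collected fractions were assayed for Dansyl fluorescence.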

D-CaM = assay: CMBD binding to Ca^2+-D-CaM by fluorescence; settings: CMBD added to 2 μM D-CaM, 50 mM Tris, 2 mM Ca^2+, pH 7.5
Procedure, shortened: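 D-CaM (Dansyl-labelled calmodulin) was excited at 335 nm, with excitation and emission slits of 2 and 5 nm, on a temperature-controlled fluorometer. Emission spectra were followed during titration with MBP-fused Nox5 dehydrogenase (DH) constructs or CMBD peptide. Buffer was 50 mM Tris, pH 7.5, with 2 mM Ca²⁺. Fits of intensity changes followed earlier work. Each measurement was done at least three times using 2–3 protein batches.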

CaM [6] = settings: Ca^2+-CaM; ref [11]; cited from earlier work
CaM [7] = settings: titration curve inflection point; ref [18]; cited from earlier work
CaM [8] = settings: ref [17]; cited from earlier work
Nox5 = settings: peptide from the scaffold domain of Cav-1; ref [13]; cited from earlier work
nitric oxide synthase = settings: Cav-1p residues 82–101; ref [26]; cited from earlier work
CaM [9] = assay: CaM/D-CMBD binding by Dansyl fluorescence
Procedure, shortened: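 N-terminally Dansyl-labelled Nox5β CMBD peptide (residues 671–689) was titrated with CaM at room temperature. Excitation was 335 nm, with 2/5 nm slits. Buffer was 50 mM Tris, pH 7.5, with 2 mM Ca²⁺ or 1 mM EDTA. Emission maxima and intensity changes were recorded and fitted following earlier work. Values are mean ± SD of at least three runs.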

Substance: Bovine serum albumin (BSA): Bovine serum albumin, SEC standard [reference compound]
- SEC elution time, BSA monomer ([1]; 50 mM Tris, pH 7.5, 0.2 M NaCl, 66 kDa): 8.57 min
- SEC elution time, BSA dimer ([1]; 50 mM Tris, pH 7.5, 0.2 M NaCl, 132 kDa): 7.76 min
- SEC elution time, BSA trimer ([1]; 50 mM Tris, pH 7.5, 0.2 M NaCl, 198 kDa): 7.23 min

Substance: H2NRPDWSKVFQKVAAEKKGKVCOOH [CMBD]
- Equivalents of CaM to saturate binding (intensity) (CaM [2]; 330 nm, Ca^2+): one
- Emission maximum, CaM-bound CMBD (CaM [2]; Trp fluorescence upon addition of CaM, Ca^2+): 330 nm
- CaM binding in the absence of Ca^2+ (CMBD) (CaM [2]; Trp fluorescence, 50 mM Tris, pH 7.5, 1 mM EDTA): A similar finding using CMBD's Trp fluorescence was found in the absence of Ca^2+; also recorded: non-specific electrostatic interaction which is not biologically significant
- Wavelength shift on CaM binding (CaM [2]; Trp fluorescence, blue shift, Ca^2+): ~20 nm
- Molar ratio at saturation (anisotropy) (CaM [3]; 1 μM CMBD with CaM): ~1.2
- Trp anisotropy value (r), complexed with CaM (maximum) (CaM [3]; 1 μM CMBD with CaM, emission 352 nm): 0.136
- Trp anisotropy value (r), peptide alone (CaM [3]; 1 μM CMBD, emission 352 nm): 0.0405
- nCaM/CMBD, ITC back-titration (CaM [4]; 250 μM CaM into 40 μM CMBD, 25 °C): 0.56
- Effect of NaCl on binding (CaM [4]; 0.1 − 0.25 M NaCl): does not change significantly
- Stoichiometry n[peptide]/Protein (nCMBD/CaM), ITC CaM/CMBD (back-titration) (CaM [4]; converted from nCaM/CMBD, 250 μM CaM into 40 μM CMBD, 25 °C, mean ± SD): 1.79 and 1.79 ± 0.11
- Cooperativity of CMBD binding (CaM [4]; two CMBD peptides on half-domains of CaM): no cooperativity was observed
- Binding constant, ITC CMBD/NCaM (NCaM): (2.42 ± 1.21) x 10^6 M^-1
- Binding constant, ITC CMBD/CCaM (CCaM): (9.50 ± 0.62) x 10^5 M^-1
- Complex with CaM in SEC, Ca^2+ (CaM [5]): a stable Ca^2+-CaM/CMBD complex was formed in non-equilibrium system
- Intensity change, CMBD with D-CaM (D-CaM): very small intensity; also recorded: small intensity change
- ANS fluorescence decrease of CaM/CMBD (CaM [6]): ~3%
- Ka, previous estimate (CaM [7]): 4e+07 M⁻¹
- Stoichiometry, previous estimate (CaM [7]): near unity stoichiometry
- Binding mode in crystal structure (CaM [8]): each of the two CMBD peptides is bound in the cleft formed in half-domain

Substance: Cav-1P: peptide from the scaffold domain of Cav-1 (residues 82–101) (DGIWKASFTTFTVTKYWFYR; UniProt Q03135 82-101, looked up, fragment)
- Effect on Nox5's superoxide-generating activity (Nox5): inhibit the Nox5's superoxide-generating activity
- Effect on NO production (nitric oxide synthase): inhibits the NO production

Substance: H2NRPDWSKVFQKVAAEKKGKVCOOH [D-CMBD]
- Stoichiometry n[Peptide]/[Protein], CaM/D-CMBD (CaM [9]; 2 μM D-CMBD titrated with CaM, Dansyl fluorescence, 50 mM Tris, pH 7.5, 2 mM Ca^2+, room temperature, mean ± SD): 2.11 and 2.11 ± 0.11
- Dansyl emission maximum, D-CMBD alone (CaM [9]; Ca^2+): 550 nm
- Dansyl emission maximum, D-CMBD with CaM (CaM [9]; Ca^2+): 518 nm
- Dansyl intensity increase on CaM binding (CaM [9]; Ca^2+): ~8 fold
- Binding affinity in the absence of Ca^2+ (CaM [9]; absence of Ca^2+ (EDTA), estimated, diminished in a higher ionic strength): ~10^5 M^-1
- SEC elution time, EDTA / apo ([1]; KW802.5 column, 1.0 mL/min, 0.2 M NaCl, 1 mM EDTA, pH 7.5): 25.67 min
- SEC elution time, Ca^2+ ([1]; KW802.5 column, 1.0 mL/min, 0.2 M NaCl, 2 mM Ca^2+, pH 7.5): 29.31 min
- Dansyl fluorescence in CaM fraction, absence of Ca^2+ (CaM [5]; 1 mM EDTA): No Dansyl fluorescence was found in the CaM fractions
- Complex with CaM in SEC, Ca^2+ (CaM [5]): complexed with Ca^2+-CaM when a large excess of CaM was included

Substance: hemoglobin [reference compound]
- SEC elution time, reference protein ([1]; 0.2 M NaCl, same settings): 9.51 min
